Reference: ChEMBL document CHEMBL2417369, “Synthesis and evaluation of heteroaryl substituted diazaspirocycles as scaffolds to probe the ATP-binding site of protein kinases” (Bioorg Med Chem, 2013)

Tests used:
[1] = biological target: Casein kinase I isoform delta (Homo sapiens, UniProt P48730); experiment: Inhibition of CK1delta (unknown origin) by microfluidic mobility shift assay
[2] = biological target: T1, Mitogen-activated protein kinase 1 (Homo sapiens, UniProt P28482); experiment: Inhibition of ERK2 (unknown origin) by microfluidic mobility shift assay
T1 sequence (P28482 whole entry): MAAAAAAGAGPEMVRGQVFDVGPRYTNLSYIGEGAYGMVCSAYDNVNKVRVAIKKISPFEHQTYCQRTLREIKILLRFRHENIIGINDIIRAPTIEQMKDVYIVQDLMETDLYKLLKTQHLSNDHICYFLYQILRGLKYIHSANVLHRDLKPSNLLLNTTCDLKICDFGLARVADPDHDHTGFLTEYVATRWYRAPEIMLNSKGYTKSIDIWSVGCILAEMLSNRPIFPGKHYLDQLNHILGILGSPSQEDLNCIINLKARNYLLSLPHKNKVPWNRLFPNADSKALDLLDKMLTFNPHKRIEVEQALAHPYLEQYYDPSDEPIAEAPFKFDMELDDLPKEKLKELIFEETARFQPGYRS

[3] = biological target: MAP kinase-activated protein kinase 5 (Homo sapiens, UniProt Q8IW41); experiment: Inhibition of PRAK (unknown origin) by microfluidic mobility shift assay
[4] = biological target: Rho-associated protein kinase 2 (Homo sapiens) (UniProt O75116); experiment: Inhibition of ROCK2 (unknown origin) at 30 uM by microfluidic mobility shift assay relative to control
Outline: (§1)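 Single-point screen against a 24-kinase panel in a commercial microfluidic assay format. Compounds were tested at 30 µM, with ATP at approximately the Km,[ATP] of each enzyme. H-89 was included on each assay plate as an internal control.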

[5] = biological target: Serine/threonine-protein kinase PAK 2 (Homo sapiens) (UniProt Q13177); experiment: Inhibition of PAK2 (unknown origin) at 30 uM by microfluidic mobility shift assay relative to control
Sequence of Serine/threonine-protein kinase PAK 2 (Homo sapiens) (Q13177 whole entry): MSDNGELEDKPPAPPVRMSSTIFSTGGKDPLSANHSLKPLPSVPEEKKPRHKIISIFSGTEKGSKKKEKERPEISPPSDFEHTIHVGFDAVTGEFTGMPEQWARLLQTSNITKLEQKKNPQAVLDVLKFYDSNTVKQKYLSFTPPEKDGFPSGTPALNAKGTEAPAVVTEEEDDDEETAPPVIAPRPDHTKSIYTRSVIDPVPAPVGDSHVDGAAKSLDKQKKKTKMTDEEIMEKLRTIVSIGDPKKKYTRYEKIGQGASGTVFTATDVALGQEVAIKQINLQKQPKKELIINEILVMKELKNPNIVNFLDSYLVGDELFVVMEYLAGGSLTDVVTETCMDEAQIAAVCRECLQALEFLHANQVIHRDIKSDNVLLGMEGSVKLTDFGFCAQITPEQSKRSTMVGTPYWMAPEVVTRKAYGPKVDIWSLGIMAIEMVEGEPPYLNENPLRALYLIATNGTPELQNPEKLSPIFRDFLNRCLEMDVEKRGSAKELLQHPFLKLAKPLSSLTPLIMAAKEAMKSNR
Outline: (§2)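 Single-point screen at 30 µM test compound across a 24-kinase panel in a microfluidic assay format. ATP was set near each enzyme's Km,[ATP]. […] The pan-AGC inhibitor H-89 served as an internal control on every assay plate.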

[6] = biological target: T2, Aurora kinase C (Homo sapiens) (UniProt Q9UQB9); experiment: Inhibition of AURC (unknown origin) at 30 uM by microfluidic mobility shift assay relative to control; outline: as §2
T2 sequence (whole entry): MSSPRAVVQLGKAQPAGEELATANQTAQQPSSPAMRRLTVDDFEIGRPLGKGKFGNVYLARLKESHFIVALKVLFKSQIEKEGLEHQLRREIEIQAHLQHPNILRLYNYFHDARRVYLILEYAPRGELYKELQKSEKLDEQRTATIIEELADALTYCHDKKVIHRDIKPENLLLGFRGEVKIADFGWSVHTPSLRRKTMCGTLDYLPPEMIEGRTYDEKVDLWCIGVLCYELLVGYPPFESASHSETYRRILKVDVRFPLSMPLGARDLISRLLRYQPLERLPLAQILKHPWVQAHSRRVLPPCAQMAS

[7] = biological target: Ribosomal protein S6 kinase alpha-4 (Homo sapiens) (UniProt O75676); experiment: Inhibition of MSK2 (unknown origin) at 30 uM by microfluidic mobility shift assay relative to control; outline: as §2
[8] = biological target: Serine/threonine-protein kinase MARK2 (Homo sapiens) (UniProt Q7KZI7); experiment: Inhibition of MARK2 (unknown origin) at 30 uM by microfluidic mobility shift assay relative to control; outline: as §2
[9] = biological target: Tyrosine-protein kinase ABL2 (Homo sapiens) (UniProt P42684); experiment: Inhibition of ARG (unknown origin) at 30 uM by microfluidic mobility shift assay relative to control; outline: as §2
[10] = biological target: Fibroblast growth factor receptor 4 (Homo sapiens) (UniProt P22455); experiment: Inhibition of FGFR4 (unknown origin) at 30 uM by microfluidic mobility shift assay relative to control; outline: as §2
Sequence of Fibroblast growth factor receptor 4 (Homo sapiens) (P22455 22-802 limits assumed): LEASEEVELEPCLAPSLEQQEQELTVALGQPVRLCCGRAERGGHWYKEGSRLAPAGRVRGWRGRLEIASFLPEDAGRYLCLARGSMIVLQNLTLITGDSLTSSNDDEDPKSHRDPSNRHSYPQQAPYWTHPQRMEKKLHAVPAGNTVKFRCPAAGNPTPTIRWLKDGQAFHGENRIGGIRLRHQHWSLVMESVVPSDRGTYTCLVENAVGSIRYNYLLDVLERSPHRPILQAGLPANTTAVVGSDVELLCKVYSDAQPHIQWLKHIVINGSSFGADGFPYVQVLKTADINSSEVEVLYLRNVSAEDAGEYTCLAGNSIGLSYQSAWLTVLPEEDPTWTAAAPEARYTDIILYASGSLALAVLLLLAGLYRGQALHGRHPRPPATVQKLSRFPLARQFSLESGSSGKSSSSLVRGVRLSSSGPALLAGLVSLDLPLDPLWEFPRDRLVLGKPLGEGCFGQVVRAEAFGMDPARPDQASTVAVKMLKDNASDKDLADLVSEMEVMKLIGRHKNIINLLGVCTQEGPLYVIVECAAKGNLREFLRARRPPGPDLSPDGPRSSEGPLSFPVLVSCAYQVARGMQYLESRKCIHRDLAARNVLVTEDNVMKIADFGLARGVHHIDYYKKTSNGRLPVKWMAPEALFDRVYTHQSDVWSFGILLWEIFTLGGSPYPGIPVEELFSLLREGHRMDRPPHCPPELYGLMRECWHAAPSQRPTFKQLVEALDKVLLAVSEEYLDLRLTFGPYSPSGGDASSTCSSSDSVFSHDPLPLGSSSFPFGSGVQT

[11] = biological target: Tyrosine-protein kinase HCK (Homo sapiens) (UniProt P08631); experiment: Inhibition of HCK (unknown origin) at 30 uM by microfluidic mobility shift assay relative to control; outline: as §2
[12] = biological target: Aurora kinase B (Homo sapiens) (UniProt Q96GD4); experiment: Inhibition of AURB (unknown origin) at 30 uM by microfluidic mobility shift assay relative to control; outline: as §2
Sequence of Aurora kinase B (Homo sapiens) (Q96GD4 whole entry): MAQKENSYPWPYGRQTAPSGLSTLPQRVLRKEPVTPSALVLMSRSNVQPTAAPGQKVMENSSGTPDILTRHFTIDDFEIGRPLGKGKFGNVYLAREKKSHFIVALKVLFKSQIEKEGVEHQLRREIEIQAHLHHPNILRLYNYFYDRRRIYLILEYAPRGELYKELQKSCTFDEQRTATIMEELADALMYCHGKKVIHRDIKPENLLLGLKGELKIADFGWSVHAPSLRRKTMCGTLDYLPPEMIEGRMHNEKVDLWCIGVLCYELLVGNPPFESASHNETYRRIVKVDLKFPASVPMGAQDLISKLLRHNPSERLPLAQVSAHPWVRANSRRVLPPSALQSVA

[13] = biological target: Calcium/calmodulin-dependent protein kinase type II subunit beta (Homo sapiens) (UniProt Q13554); experiment: Inhibition of CAMK2beta (unknown origin) at 30 uM by microfluidic mobility shift assay relative to control; outline: as §2
[14] = biological target: Protein kinase C alpha type (Homo sapiens) (UniProt P17252); experiment: Inhibition of PKCalpha (unknown origin) at 30 uM by microfluidic mobility shift assay relative to control; outline: as §2
[15] = biological target: Serine/threonine-protein kinase pim-2 (Homo sapiens) (UniProt Q9P1W9); experiment: Inhibition of PIM2 (unknown origin) at 30 uM by microfluidic mobility shift assay relative to control; outline: as §2
Sequence of Serine/threonine-protein kinase pim-2 (Homo sapiens) (Q9P1W9 whole entry, looked up): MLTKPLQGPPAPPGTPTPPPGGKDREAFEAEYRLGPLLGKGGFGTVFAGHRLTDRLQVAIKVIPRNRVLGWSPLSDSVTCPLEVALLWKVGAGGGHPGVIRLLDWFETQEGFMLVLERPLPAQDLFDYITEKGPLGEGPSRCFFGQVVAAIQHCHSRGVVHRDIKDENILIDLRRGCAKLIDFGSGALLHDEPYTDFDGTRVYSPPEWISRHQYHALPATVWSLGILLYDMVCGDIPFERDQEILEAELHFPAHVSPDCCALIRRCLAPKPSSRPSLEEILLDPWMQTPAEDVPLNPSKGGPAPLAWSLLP

[16] = biological target: T3, Serine/threonine-protein kinase 3 (Homo sapiens) (UniProt Q13188); experiment: Inhibition of MST2 (unknown origin) at 30 uM by microfluidic mobility shift assay relative to control; outline: as §2
T3 sequence (whole entry): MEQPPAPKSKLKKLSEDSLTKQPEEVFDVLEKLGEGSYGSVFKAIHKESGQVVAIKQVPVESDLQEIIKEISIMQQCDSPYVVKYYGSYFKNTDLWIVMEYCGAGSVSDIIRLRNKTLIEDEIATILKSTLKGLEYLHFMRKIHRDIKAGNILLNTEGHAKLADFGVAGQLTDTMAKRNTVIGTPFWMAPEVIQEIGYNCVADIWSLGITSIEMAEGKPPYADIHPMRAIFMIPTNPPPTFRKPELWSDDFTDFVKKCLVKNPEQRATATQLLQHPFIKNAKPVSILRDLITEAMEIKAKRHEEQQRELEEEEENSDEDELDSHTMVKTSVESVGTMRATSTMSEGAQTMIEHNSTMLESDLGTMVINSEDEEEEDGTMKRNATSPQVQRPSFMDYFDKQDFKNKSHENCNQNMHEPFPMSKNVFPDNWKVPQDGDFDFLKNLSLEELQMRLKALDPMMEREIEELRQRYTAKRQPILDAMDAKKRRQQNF

[17] = biological target: Protein kinase C theta type (Homo sapiens) (UniProt Q04759); experiment: Inhibition of PKCtheta (unknown origin) at 30 uM by microfluidic mobility shift assay relative to control; outline: as §1
Sequence of Protein kinase C theta type (Homo sapiens) (Q04759 whole entry, looked up): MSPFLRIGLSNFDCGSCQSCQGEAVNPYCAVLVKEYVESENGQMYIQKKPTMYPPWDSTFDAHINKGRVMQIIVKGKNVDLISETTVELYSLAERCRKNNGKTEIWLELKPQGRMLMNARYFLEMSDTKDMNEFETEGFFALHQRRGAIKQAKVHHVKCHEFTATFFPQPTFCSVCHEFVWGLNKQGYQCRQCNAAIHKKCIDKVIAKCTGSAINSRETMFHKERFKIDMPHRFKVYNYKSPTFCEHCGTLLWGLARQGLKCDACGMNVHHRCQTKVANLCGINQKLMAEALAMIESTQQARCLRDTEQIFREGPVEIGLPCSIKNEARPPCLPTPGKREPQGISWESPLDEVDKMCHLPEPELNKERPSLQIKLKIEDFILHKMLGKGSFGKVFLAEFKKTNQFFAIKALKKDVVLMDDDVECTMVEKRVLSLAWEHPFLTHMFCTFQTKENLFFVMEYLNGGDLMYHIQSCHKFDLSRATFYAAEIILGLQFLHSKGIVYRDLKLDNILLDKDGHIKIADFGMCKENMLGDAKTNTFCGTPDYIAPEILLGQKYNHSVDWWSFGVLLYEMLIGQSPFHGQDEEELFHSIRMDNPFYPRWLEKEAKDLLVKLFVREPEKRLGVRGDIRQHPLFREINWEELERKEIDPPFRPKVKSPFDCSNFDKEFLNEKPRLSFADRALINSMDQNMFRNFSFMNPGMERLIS

[18] = biological target: Fibroblast growth factor receptor 3 (Homo sapiens) (UniProt P22607); experiment: Inhibition of FGFR3 (unknown origin) at 30 uM by microfluidic mobility shift assay relative to control; outline: as §2
Sequence of Fibroblast growth factor receptor 3 (Homo sapiens) (P22607 23-806 limits assumed): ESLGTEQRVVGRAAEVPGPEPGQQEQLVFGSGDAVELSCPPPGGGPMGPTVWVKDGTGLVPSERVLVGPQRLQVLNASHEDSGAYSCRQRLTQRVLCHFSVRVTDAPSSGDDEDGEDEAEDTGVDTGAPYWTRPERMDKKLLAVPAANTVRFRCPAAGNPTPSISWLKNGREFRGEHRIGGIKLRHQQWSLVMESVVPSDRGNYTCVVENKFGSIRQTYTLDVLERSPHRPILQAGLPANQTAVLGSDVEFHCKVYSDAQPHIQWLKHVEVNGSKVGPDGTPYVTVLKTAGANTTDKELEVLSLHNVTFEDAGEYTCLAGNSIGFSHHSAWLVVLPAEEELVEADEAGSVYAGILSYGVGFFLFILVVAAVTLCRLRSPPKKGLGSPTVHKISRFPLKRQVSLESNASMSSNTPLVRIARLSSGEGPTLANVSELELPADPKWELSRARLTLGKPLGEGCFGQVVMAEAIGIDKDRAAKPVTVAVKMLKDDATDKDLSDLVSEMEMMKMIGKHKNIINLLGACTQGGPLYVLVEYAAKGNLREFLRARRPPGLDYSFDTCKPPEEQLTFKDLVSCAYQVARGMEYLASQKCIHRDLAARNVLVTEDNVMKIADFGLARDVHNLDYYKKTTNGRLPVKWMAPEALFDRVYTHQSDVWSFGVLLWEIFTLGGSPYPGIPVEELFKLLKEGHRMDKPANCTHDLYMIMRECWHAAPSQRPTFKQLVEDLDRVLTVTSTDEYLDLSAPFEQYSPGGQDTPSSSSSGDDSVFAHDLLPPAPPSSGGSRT

[19] = biological target: Mitogen-activated protein kinase 3 (Homo sapiens, UniProt P27361); experiment: Inhibition of MAPK3 (unknown origin) at 30 uM by microfluidic mobility shift assay relative to control; outline: as §2
Sequence of Mitogen-activated protein kinase 3 (P27361 whole entry): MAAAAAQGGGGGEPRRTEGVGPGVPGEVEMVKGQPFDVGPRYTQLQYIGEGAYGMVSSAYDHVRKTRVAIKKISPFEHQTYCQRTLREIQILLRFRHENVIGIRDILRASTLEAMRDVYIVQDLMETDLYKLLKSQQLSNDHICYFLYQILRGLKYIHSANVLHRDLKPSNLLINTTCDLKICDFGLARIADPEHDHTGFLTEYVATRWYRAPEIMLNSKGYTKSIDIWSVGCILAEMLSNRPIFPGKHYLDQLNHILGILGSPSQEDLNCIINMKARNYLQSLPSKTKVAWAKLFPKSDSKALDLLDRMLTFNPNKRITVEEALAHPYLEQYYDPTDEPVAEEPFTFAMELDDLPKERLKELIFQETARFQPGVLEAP

[20] = biological target: T4, Serine/threonine-protein kinase Nek2 (Homo sapiens) (UniProt P51955); experiment: Inhibition of NEK2 (unknown origin) at 30 uM by microfluidic mobility shift assay relative to control; outline: as §2
T4 sequence (whole entry): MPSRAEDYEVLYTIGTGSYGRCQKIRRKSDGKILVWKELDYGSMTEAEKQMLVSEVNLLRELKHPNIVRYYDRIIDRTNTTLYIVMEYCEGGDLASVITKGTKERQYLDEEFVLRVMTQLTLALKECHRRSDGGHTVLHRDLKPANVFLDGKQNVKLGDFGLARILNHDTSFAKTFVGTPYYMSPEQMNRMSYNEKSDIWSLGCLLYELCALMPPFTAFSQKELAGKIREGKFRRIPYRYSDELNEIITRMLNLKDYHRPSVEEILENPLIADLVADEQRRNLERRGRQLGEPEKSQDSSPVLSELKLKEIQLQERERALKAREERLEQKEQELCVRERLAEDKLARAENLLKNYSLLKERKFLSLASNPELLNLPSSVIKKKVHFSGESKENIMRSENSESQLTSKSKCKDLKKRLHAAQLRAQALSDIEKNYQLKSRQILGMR

[21] = biological target: T1, Mitogen-activated protein kinase 1; experiment: Inhibition of MAPK2 (unknown origin) at 30 uM by microfluidic mobility shift assay relative to control; outline: as §2

| SMILES | IC50 [1] [µM] | IC50 [2] [µM] | inhibition [4] [%] | inhibition [5] [%] | inhibition [6] [%] | inhibition [7] [%] | inhibition [8] [%] | inhibition [9] [%] | inhibition [10] [%] | inhibition [11] [%] | inhibition [12] [%] | inhibition [13] [%] | inhibition [14] [%] | inhibition [15] [%] | inhibition [16] [%] | inhibition [17] [%] | inhibition [18] [%] | inhibition [19] [%] | inhibition [20] [%] | inhibition [21] [%] | further results |
| --- | --- | --- | --- | --- | --- | --- | --- | --- | --- | --- | --- | --- | --- | --- | --- | --- | --- | --- | --- | --- | --- |
| c1nc(N2CCC3(CCCCN3)CC2)c2nc[nH]c2n1 | 238 | 47 |  |  |  |  |  |  |  |  |  |  |  |  |  |  |  |  |  |  | IC50 [3]: 226 µM |
| c1nc(N2CCC3(CCCNC3)CC2)c2nc[nH]c2n1 | 97 | 38 |  |  |  |  |  |  |  |  |  |  |  |  |  |  |  |  |  |  | IC50 [3]: 41 µM |
| c1ccc(C2CCNC3(CCN(c4ncnc5[nH]cnc45)CC3)C2)cc1 (racemic) |  |  | 99 | 20 | 54 | 94 | 72 | 23 | 4 | 41 | 64 | 32 | 59 | 4 | 17 | 77 | 7 | 13 | 14 | 9 |  |
| c1ccc(CC2CCNC3(CCN(c4ncnc5[nH]cnc45)CC3)C2)cc1 (racemic) |  |  | 98 | 19 | 46 | 100 | 60 | 13 | 0 | 22 | 66 | 29 | 78 | 21 | 10 | 75 | 7 | 9 | 11 | 6 |  |
| c1ccc(CC2CCC3(CCN(c4ncnc5[nH]cnc45)CC3)NC2)cc1 (racemic) |  |  | 78 | 13 | 61 | 52 | 47 | 18 | 7 | 15 | 73 | 17 | 35 | 13 | 18 | 17 | 10 | 7 | 7 | 15 |  |
